# Measured values as given in article PMC9177108 (The Oncologist, 2022).
# How the values were obtained:
# FGFR = details: AL3810 compared with sorafenib; cited from earlier work
# Plasma pharmacokinetics = type: in vivo, human; details: for AUC(0-t) / AUC / Vd/F / half-life / k el / Cmax / concentration at 15 day / MRT: human, plasma, 10 mg; for AUC: AUCss; for Vd/F: V z/F; for Cmax: C max; for concentration at 15 day: Css; for Css, max, Mean ± SD: C1D15, 10 mg p.o.
# Procedure, shortened: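 Test compound was given at 10 mg orally, either continuously daily or 3 weeks on/1 week off. Plasma PK was sampled on cycle 1 day 1 after a single dose for Tmax, Cmax, AUC0-24h, AUC0-t, AUC0-∞, λz, t1/2, CL/F, Vz/F, %AUCex and MRT. After multiple doses, steady-state parameters were Css max/min/avg, Tss,max, AUCss, CLss/F, Vss/F, %Fluctuation and accumulation ratios. […]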
# [1] = oral, GeoMean(%CVb), single dose, C1D1, continuous arm (n = 5)
# [2] = oral, GeoMean(%CVb), single dose, C1D1, intermittent arm (n = 4)
# [3] = multiple dose, C1D15, continuous arm (n=5)
# [4] = multiple dose, C1D15, intermittent arm (n=4)
# [5] = single dose, C1D1, continuous arm (n = 5)
# [6] = single dose, C1D1, intermittent arm (n = 4)
smiles,measurement,setting,value
CNC(=O)c1cccc2cc(Oc3ccnc4cc(OCC5(N)CC5)c(OC)cc34)ccc12 [Lucitanib],potency against FGFR,FGFR,more potent
same,time at which steady state is reached (trough levels),Plasma pharmacokinetics; 10 mg p.o. once daily,≤ 15 days
same,AUC(0-t),"Plasma pharmacokinetics; AUC0-t, GeoMean(%CVb), single dose, C1D1, continuous arm (n = 5)",2370 ng·h/mL
same,AUC(0-t),"Plasma pharmacokinetics; AUC0-t, GeoMean(%CVb), single dose, C1D1, intermittent arm (n = 4)",2720 ng·h/mL
same,AUC,"Plasma pharmacokinetics; GeoMean(%CVb), multiple dose, C1D15, continuous arm (n=5)",6170 ng·h/mL
same,AUC,"Plasma pharmacokinetics; GeoMean(%CVb), multiple dose, C1D15, intermittent arm (n=4)",9160 ng·h/mL
same,AUC,"Plasma pharmacokinetics; Mean ± SD, multiple dose, C1D15, continuous arm (n=5)",6670 ± 2630 ng·h/mL
same,AUC,"Plasma pharmacokinetics; Mean ± SD, multiple dose, C1D15, intermittent arm (n=4)",9680 ± 3710 ng·h/mL
same,Vd/F,"Plasma pharmacokinetics; GeoMean(%CVb), single dose, C1D1, continuous arm (n = 5)",68 L
same,Vd/F,"Plasma pharmacokinetics; GeoMean(%CVb), single dose, C1D1, intermittent arm (n = 4)",58.1 L
same,Vd/F,"Plasma pharmacokinetics; Mean ± SD, single dose, C1D1, continuous arm (n = 5)",75.2 ± 40.2 L
same,Vd/F,"Plasma pharmacokinetics; Mean ± SD, single dose, C1D1, intermittent arm (n = 4)",60.8 ± 19.8 L
same,half-life,"Plasma pharmacokinetics; t 1/2, GeoMean(%CVb), single dose, C1D1, continuous arm (n = 5)",21.9 h
same,half-life,"Plasma pharmacokinetics; t 1/2, GeoMean(%CVb), single dose, C1D1, intermittent arm (n = 4)",22.1 h
same,half-life,"Plasma pharmacokinetics; t 1/2, Mean ± SD, single dose, C1D1, continuous arm (n = 5)",23.8 ± 11.8 h
same,half-life,"Plasma pharmacokinetics; t 1/2, Mean ± SD, single dose, C1D1, intermittent arm (n = 4)",24.8 ± 15.5 h
same,k el,"Plasma pharmacokinetics; λ z, GeoMean(%CVb), single dose, C1D1, continuous arm (n = 5)",8.33e-06 s⁻¹
same,k el,"Plasma pharmacokinetics; λ z, GeoMean(%CVb), single dose, C1D1, intermittent arm (n = 4)",8.33e-06 s⁻¹
same,k el,"Plasma pharmacokinetics; λ z, Mean ± SD, single dose, C1D1, continuous arm (n = 5)",8.33e-06 s⁻¹
same,k el,"Plasma pharmacokinetics; λ z, Mean ± SD, single dose, C1D1, intermittent arm (n = 4)",8.33e-06 s⁻¹
same,k el,"Plasma pharmacokinetics; λz, Mean ± SD, multiple dose, C1D15, continuous arm (n=5)",5.56e-06 s⁻¹
same,k el,"Plasma pharmacokinetics; λz, Mean ± SD, multiple dose, C1D15, intermittent arm (n=4)",5.56e-06 s⁻¹
same,AUC(0-t),"Plasma pharmacokinetics; oral, AUC0-24h, GeoMean(%CVb), single dose, C1D1, continuous arm (n = 5)",2410 ng·h/mL
same,AUC(0-t),"Plasma pharmacokinetics; oral, AUC0-24h, GeoMean(%CVb), single dose, C1D1, intermittent arm (n = 4)",2770 ng·h/mL
same,AUC(0-t),"Plasma pharmacokinetics; oral, AUC0-24h, Mean ± SD, single dose, C1D1, continuous arm (n = 5)",2560 ± 858 ng·h/mL
same,AUC(0-t),"Plasma pharmacokinetics; oral, AUC0-24h, Mean ± SD, single dose, C1D1, intermittent arm (n = 4)",3110 ± 1890 ng·h/mL
same,AUC(0-t),"Plasma pharmacokinetics; oral, AUC0-t, Mean ± SD, single dose, C1D1, continuous arm (n = 5)",2510 ± 834 ng·h/mL
same,AUC(0-t),"Plasma pharmacokinetics; oral, AUC0-t, Mean ± SD, single dose, C1D1, intermittent arm (n = 4)",3030 ± 1750 ng·h/mL
same,Cmax,Plasma pharmacokinetics; [1],261 ng/mL
same,Cmax,Plasma pharmacokinetics; [2],228 ng/mL
same,concentration at 15 day,"Plasma pharmacokinetics; oral, avg, GeoMean(%CVb), multiple dose, C1D15, continuous arm (n=5)",257 ng/mL
same,concentration at 15 day,"Plasma pharmacokinetics; oral, avg, GeoMean(%CVb), multiple dose, C1D15, intermittent arm (n=4)",382 ng/mL
same,concentration at 15 day,"Plasma pharmacokinetics; oral, avg, Mean ± SD, multiple dose, C1D15, continuous arm (n=5)",278 ± 110 ng/mL
same,concentration at 15 day,"Plasma pharmacokinetics; oral, avg, Mean ± SD, multiple dose, C1D15, intermittent arm (n=4)",403 ± 155 ng/mL
same,concentration at 15 day,"Plasma pharmacokinetics; oral, min, GeoMean(%CVb), multiple dose, C1D15, continuous arm (n=5)",176 ng/mL
same,concentration at 15 day,"Plasma pharmacokinetics; oral, min, GeoMean(%CVb), multiple dose, C1D15, intermittent arm (n=4)",284 ng/mL
same,concentration at 15 day,"Plasma pharmacokinetics; oral, min, Mean ± SD, multiple dose, C1D15, continuous arm (n=5)",203 ± 93.5 ng/mL
same,concentration at 15 day,"Plasma pharmacokinetics; oral, min, Mean ± SD, multiple dose, C1D15, intermittent arm (n=4)",303 ± 118 ng/mL
same,MRT,Plasma pharmacokinetics; [1],32.2 h
same,MRT,Plasma pharmacokinetics; [2],32.6 h
same,MRT,"Plasma pharmacokinetics; oral, Mean ± SD, single dose, C1D1, continuous arm (n = 5)",34.2 ± 14.3 h
same,MRT,"Plasma pharmacokinetics; oral, Mean ± SD, single dose, C1D1, intermittent arm (n = 4)",36.3 ± 21.6 h
same,k el,"Plasma pharmacokinetics; oral, λz, GeoMean(%CVb), multiple dose, C1D15, continuous arm (n=5)",2.78e-06 s⁻¹
same,k el,"Plasma pharmacokinetics; oral, λz, GeoMean(%CVb), multiple dose, C1D15, intermittent arm (n=4)",5.56e-06 s⁻¹
same,"Css, max, Mean ± SD","Plasma pharmacokinetics; multiple dose, continuous arm (n=5)",482.80 ± 271.81 ng/mL
same,"Css, max, Mean ± SD","Plasma pharmacokinetics; multiple dose, intermittent arm (n=4)",608.50 ± 169.48 ng/mL
same,"%Fluctuation, GeoMean(%CVb)",Plasma pharmacokinetics; [3],90.75(63.71) %
same,"%Fluctuation, Mean ± SD",Plasma pharmacokinetics; [3],104.26 ± 61.47%
same,"CLss/F, GeoMean(%CVb)",Plasma pharmacokinetics; [3],1.62(49.01) L/hour
same,"CLss/F, Mean ± SD",Plasma pharmacokinetics; [3],1.78 ± 0.93 L/h
same,"Css, max, GeoMean(%CVb)",Plasma pharmacokinetics; [3],435.78(50.87) ng/mL
same,"R ac, AUC (accumulation ratio based on AUC), Mean ± SD",Plasma pharmacokinetics; [3],2.62 ± 0.55
same,"R ac, Cmax (accumulation ratio based on Cmax), Mean ± SD",Plasma pharmacokinetics; [3],1.98 ± 1.20
same,"Tss, max, Median",Plasma pharmacokinetics; [3],2.97 h
same,"%Fluctuation, GeoMean(%CVb)",Plasma pharmacokinetics; [4],79.03(27.10) %
same,"%Fluctuation, Mean ± SD",Plasma pharmacokinetics; [4],81.15 ± 21.54%
same,"CLss/F, GeoMean(%CVb)",Plasma pharmacokinetics; [4],1.09(40.16) L/hour
same,"CLss/F, Mean ± SD",Plasma pharmacokinetics; [4],1.15 ± 0.45 L/h
same,"Css, max, GeoMean(%CVb)",Plasma pharmacokinetics; [4],590.42(29.26) ng/mL
same,"R ac, AUC (accumulation ratio based on AUC), Mean ± SD",Plasma pharmacokinetics; [4],3.38 ± 0.84
same,"R ac, Cmax (accumulation ratio based on Cmax), Mean ± SD",Plasma pharmacokinetics; [4],2.67 ± 0.69
same,"Tss, max, Median",Plasma pharmacokinetics; [4],1.98 h
same,"%AUCex, GeoMean(%CVb)",Plasma pharmacokinetics; [5],47.22(22.24) %
same,"%AUCex, Mean ± SD",Plasma pharmacokinetics; [5],48.16 ± 10.87%
same,"CL/F, GeoMean(%CVb)",Plasma pharmacokinetics; [5],2.15(57.72) L/hour
same,"CL/F, Mean ± SD",Plasma pharmacokinetics; [5],2.44 ± 1.5048 L/h
same,"%AUCex, GeoMean(%CVb)",Plasma pharmacokinetics; [6],46.33(29.69) %
same,"%AUCex, Mean ± SD",Plasma pharmacokinetics; [6],47.96 ± 15.75%
same,"CL/F, GeoMean(%CVb)",Plasma pharmacokinetics; [6],1.83(105.30) L/hour
same,"CL/F, Mean ± SD",Plasma pharmacokinetics; [6],2.24 ± 1.21 L/h
same,"exposure (Cmax, AUC0-24h) at steady state relative to day 1","Plasma pharmacokinetics; steady state vs day 1, 10 mg p.o.",two to three times
